mIAP act = activators of mouse IAP, primary screen, biochemical, luminescence, uHTS; intestinal alkaline phosphatase [Mus musculus]; muIAP, CDP-Star luminescence, 30 min; hits give high values; 1 = vehicle-only enzyme signal, 0 = enzyme-free wells; activation factor at 10 µM; hit rate 0.24% among 330,000; AID 2805, 2010;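 active = activation factor of at least 2 at 20 µM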
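System: mouse IAP enzyme. Reagent: CDP-Star chemiluminescent phosphatase substrate. Benchmarks: DMSO wells, no-enzyme wells. Times: 30 min enzyme-substrate-compound incubation at room temperature. Detection: luminescence from enzymatic CDP-Star hydrolysis. Doses: test compounds delivered from DMSO solution.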
hIAP activ = human IAP activators, primary screen, biochemical, luminescence, uHTS; activation factor at 10 µM; hit rate 0.16% among 330,000; Intestinal-type alkaline phosphatase (Homo sapiens), P09923; purified human IAP, CDP-Star luminescence, 30 min; hits give high values; 1 = vehicle-only enzyme, 0 = enzyme-free background;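 active = activation factor of the enzyme at least 2-fold when tested at 20 µM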
Target sequence (P09923 whole entry, looked up): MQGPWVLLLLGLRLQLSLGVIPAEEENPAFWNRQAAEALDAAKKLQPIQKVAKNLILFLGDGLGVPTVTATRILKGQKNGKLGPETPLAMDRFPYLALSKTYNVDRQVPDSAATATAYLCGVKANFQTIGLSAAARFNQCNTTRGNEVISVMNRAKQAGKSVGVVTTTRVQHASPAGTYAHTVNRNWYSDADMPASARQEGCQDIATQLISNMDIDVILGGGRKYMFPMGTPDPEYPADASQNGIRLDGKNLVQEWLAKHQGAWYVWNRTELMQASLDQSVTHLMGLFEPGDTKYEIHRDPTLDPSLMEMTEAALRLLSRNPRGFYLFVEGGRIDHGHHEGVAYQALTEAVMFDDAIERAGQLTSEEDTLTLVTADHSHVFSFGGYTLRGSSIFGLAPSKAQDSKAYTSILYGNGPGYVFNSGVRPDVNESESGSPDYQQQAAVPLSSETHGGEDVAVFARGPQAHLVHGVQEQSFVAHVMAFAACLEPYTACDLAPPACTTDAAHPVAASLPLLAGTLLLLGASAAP
hIAP inh = human IAP inhibitors, primary screen, biochemical, luminescence, uHTS. hit rate 0.12% among 330,000. Intestinal-type alkaline phosphatase (Homo sapiens), P09923. inhibition, % at 10 µM. purified IAP, CDP-Star luminescence, 30 min;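 active = inhibition reaching a set limit with compound at 10 µM in the primary screen, cut at about 35% in these data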
mIAP inh = inhibitors of mouse IAP, primary screen, biochemical, luminescence, uHTS | intestinal alkaline phosphatase [Mus musculus] | purified mouse IAP, CDP-Star luminescence, 30 min | inhibition, % at 10 µM | hit rate 0.2% among 330,000 | AID 2806, 2010;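 active = inhibition of at least 40% at 10 µM in the primary screen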
bIAP activator = bovine intestinal alkaline phosphatase activators, primary screen, biochemical, bovine IAP, CDP-star luminescence | hit rate 0.17% among 200,000 | purified bovine IAP, 30 min; hits give high values; fold of DMSO-control signal, blank-subtracted | activation factor at 20 µM | AID 1016, 2008;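 active = activation factor of 2 or more at 20 µM, a signal rise over negative controls twice the positive control's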
bIAP inh = bovine intestinal alkaline phosphatase inhibitors, primary screen, selectivity assay for TNAP inhibitor project, biochemical, bovine IAP, CDP-star luminescence; purified bovine IAP, 30 min; inhibition, % at 20 µM; 190,000 tested, under 10 active;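 active = over 50% inhibition of intestinal alkaline phosphatase at 20 µM in the single-dose screen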
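System: Purified bovine intestinal alkaline phosphatase (IAP) enzyme | Input: IAP diluted 1/65,000,000 in the well | Also added: CDP-star chemiluminescent phosphatase substrate, 30 µM final | Dosing: 20 µM single dose | Times: Enzyme reaction for 30 min at room temperature | Detection: Luminescence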
mIAP inh conf = inhibitors of mouse IAP, confirmation, biochemical, luminescence, single concentration; inhibition, % at 10 µM; shares compounds with mIAP inh; hit rate 4.7% among 11,000; purified mouse IAP, CDP-Star luminescence, 30 min;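 active = inhibition of at least 40% at 10 µM in either of the two replicates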
Hits are given with their value; – = inactive; · = no result given. Rows were chosen to be rich in hits. Some 0.77% of all compounds tested hit in one or more screens of this group.

SMILES	mIAP act	hIAP activ	hIAP inh	mIAP inh	bIAP activator	bIAP inh	mIAP inh conf
CCc1cc(Cn2nc(-c3ccccc3)cc2C(=O)O)on1	–	–	–	–	·	·	·
Cc1ccc(NC(=S)NCc2ccccc2)cc1S(=O)(=O)N1CCCCC1	5.81	–	–	–	–	–	–
COCCNC(=O)C(c1ccc(F)cc1)N(C(=O)CCC(=O)Nc1nccs1)c1cccc(C)c1 (centres undefined)	–	–	–	–	–	–	·
C[C@H](CO)N1C[C@H](C)[C@@H](CN(C)S(=O)(=O)c2ccccc2)Oc2ccc(NC(=O)Nc3ccccc3)cc2C1=O	3.16	–	–	–	·	·	–
Cc1ccccc1NC(=O)CSc1nnc(-c2ccco2)c(-c2ccco2)n1	–	–	–	52	–	–	51
Cc1cc(-c2csc(N)n2)c(C)n1Cc1ccco1	–	–	–	51	–	–	43
O=C1N=c2ccccc2=C1c1sc(=S)n(NC(=O)c2ccccc2)c1O	–	–	–	63.6	·	·	64.4
C=CCc1cc(C)ccc1OCCOCCn1ccnc1	–	–	–	–	–	–	·
Cc1cc(=O)[nH]c(N/N=C/c2ccc(O)c(O)c2)n1	–	–	–	43	·	·	45
COc1ccc(C2CC(c3ccccc3Cl)=NN2c2ccc(S(N)(=O)=O)cc2)cc1 (centres undefined)	2.2	·	·	–	·	·	–
Cc1ccc(S(=O)(=O)N2CCC(C(=O)Nc3ccc(S(=O)(=O)N4CCCC4)cc3)CC2)cc1C	2.15	–	–	–	·	·	–
O=C(N/N=C/c1cccnc1)c1cc(O)c(O)c(O)c1	–	–	–	42	·	·	58
COCCNS(=O)(=O)c1ccc2c(c1)oc(=O)c1cc(S(=O)(=O)NCCOC)ccc12	–	–	–	–	–	–	·
Cc1ccc(S(=O)(=O)N2CCC(C(=O)Nc3ccc(C(C)C)cc3)CC2)cc1	6.57	–	–	–	·	·	–
COc1cc(OC)c2c(c1O)OC(c1ccccc1)CC2=O (centres undefined)	–	–	–	54	–	–	62
O=C(OCC(O)COc1ccccc1)c1ccc([N+](=O)[O-])cc1 (centres undefined)	–	–	–	–	·	·	·
Cn1c(CCN2CCCCC2)nc2cc(NC(=O)NC3CCCCC3)ccc21	–	–	–	–	–	–	·
NN1C(=O)/C(=C\c2ccco2)SC1=S	–	–	–	78.2	·	·	86.5
Cc1cc(=O)n2[nH]cc(C(=O)O)c2n1	–	–	–	52.7	–	–	57.9
COc1ccc(NC(=O)CN(C)C(=O)CSc2ccc(Br)cc2)cc1	–	–	–	–	·	·	·
Cc1ccc(NC(=O)CSc2nnc(-c3ccco3)c(-c3ccco3)n2)cc1	–	–	–	64	–	–	60
CN(C)c1ccc(S(=O)(=O)NCC(=O)NCc2ccccc2)cc1[N+](=O)[O-]	–	–	–	–	·	·	·
O=C(NN1C(=O)/C(=C/C=C/c2ccco2)SC1=S)c1ccncc1	–	–	–	77.3	·	·	76.6
Fc1ccc(CNC(=S)NCc2ccc(F)cc2)cc1	–	–	–	–	·	·	·
Cc1cc(Cn2nc(-c3ccccc3)cc2C(=O)NCc2cccc(Br)c2)on1	4	–	–	–	·	·	–
SMILES	mIAP act	hIAP activ	hIAP inh	mIAP inh	bIAP activator	bIAP inh	mIAP inh conf
O=C(CCS(=O)(=O)c1ccc(Cl)cc1)Nc1ccc(N2CCOCC2)cc1	–	–	–	–	·	·	·
O=c1c(OC2OC(CO)C(O)C(O)C2OC2OC(CO)C(O)C(O)C2O)c(-c2ccc(O)cc2)oc2cc(O)cc(O)c12 (centres undefined)	–	–	–	43.3	·	·	55.4
O=C(COC(=O)c1ccc(S(=O)(=O)NCc2ccco2)cc1)Nc1ccccc1	–	–	–	–	·	·	·
CCS(=O)(=O)n1nc(-c2ccco2)nc1SC	–	–	–	–	–	–	36
COC(=O)CN1C(=O)N/C(=C/c2ccccc2OC)C1=O	–	–	–	–	–	–	·
Cc1cc(Cn2nc(-c3ccccc3)cc2C(=O)NCc2cccc(C(F)(F)F)c2)on1	3.3	–	–	–	·	·	–
Cc1ccccc1NC(=S)NCc1ccc(F)cc1	–	–	–	–	·	·	·
O=C(CNc1cccc(Cl)c1)NNC(=S)NCc1ccccc1	–	–	–	–	–	–	·
CCOc1cccc(SCc2noc(C(=O)NCC3CCCO3)c2C(=O)O)c1 (centres undefined)	–	–	–	–	–	–	·
OCc1nc2ccccc2n1CCCCOc1ccccc1	–	–	–	–	·	·	·
O=C(NCC(=O)N(c1cccc(F)c1)C(C(=O)NC1CCCC1)c1ccncc1)c1cccs1 (centres undefined)	–	–	–	–	·	·	·
COc1cccc(NC(=O)Nc2ccc(C)c(Cl)c2)c1	4.09	–	–	–	–	–	–
Oc1ccc(/C=N\Nc2cc(N3CCOCC3)nc(N3CCOCC3)n2)c(O)c1	–	–	–	–	–	–	·
O=C1CC(c2ccccc2)Oc2cc(O)cc(O)c21 (centres undefined)	–	–	–	–	·	·	·
O=C(COC(=O)/C=C/c1ccc([N+](=O)[O-])cc1)NCc1cccs1	–	–	–	–	·	·	·
O=C(NCC1CC1(Cl)Cl)Nc1ccc(Cl)c(Cl)c1 (centres undefined)	2.93	–	–	–	·	·	–
C=C[C@@H]1c2cc(C)ccc2N(S(=O)(=O)c2ccc(C)cc2)[C@H](c2ccccc2C(F)(F)F)C1(C#N)C#N	–	–	–	–	·	·	·
COc1ccc(-c2cn(Cc3ccc(C(N)=O)cc3)c(-c3ccncc3)n2)cc1	–	–	–	–	·	·	·
Cc1nonc1C(=O)N/N=C/c1ccc([N+](=O)[O-])o1	–	–	–	47	–	–	60
COc1cccc(CN2CCC(n3nccc3NC(=O)CCCc3ccccc3)CC2)c1O	–	–	–	–	·	·	·
O=C(CCNS(=O)(=O)c1ccc2[nH]c(=O)oc2c1)Nc1ccccc1	–	–	–	41	·	·	54
Cc1cc(-c2nc3c4c5c(sc4[nH]c(=O)n3n2)CCC5)c(C)o1	–	–	–	49	–	–	66
Oc1ccc(/C=N/Nc2cc(N3CCCC3)nc(N3CCCC3)n2)cc1O	–	–	–	68	–	–	76
CC(C)C(C(=O)O)N1C(=O)/C(=C/C=C/c2ccco2)SC1=S (centres undefined)	–	–	–	65.9	–	–	73.6
Cc1cc2nc3ccc(N(C)C)cc3nc2cc1N	–	–	–	57	·	·	65

Screening data (PubChem BioAssay)
